Screening data: PubChem BioAssay, Johns Hopkins Ion Channel Center
KCNQ1 block – inhibitors of human KCNQ1 channel, primary screen, cell-based, thallium flux, high-throughput | B-score at 10 µM | actives 1.3% (n = 310,000) | CHO-K1 KCNQ1, FluxOR thallium flux fluorescence; hits give high values | Potassium voltage-gated channel subfamily KQT member 1 (Homo sapiens), P51787 | AID 2642, 2010;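 active = compounds whose thallium flux B-score, printed positive for inhibition, exceeds three library SD while starting fluorescence stays within three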;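 also: channel opened by potassium depolarization with thallium stimulus after 20 min compound exposure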
KCNK3 block – human KCNK3 channel inhibitors, primary screen, CHO cells, FluxOR thallium flux, B-score | Potassium channel subfamily K member 3 (Homo sapiens), O14649 | AID 602410, 2012 | actives 0.84% (n = 340,000) | FluxOR fluorescence; hits give low values | B-score at 10 µM;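 active = B-score under library mean minus 4 SD, starting fluorescence ratio at most library mean plus 5 SD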;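 also: more negative B-score means stronger inhibition of thallium flux through KCNK3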
hERG rescue – hERG rescue from dofetilide block, primary screen, cell-based, CHO-hERG, FluxOR thallium flux, dofetilide IC70. dofetilide IC70 present. actives 0.51% (n = 310,000). Voltage-gated inwardly rectifying potassium channel KCNH2 (Homo sapiens), Q12809. activation (rescue from dofetilide block), less the hit threshold, % at 10 µM;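 active = activation above the mean of controls blocked by dofetilide plus 5 SD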;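 also: thallium influx through hERG after potassium depolarization seen as dye fluorescence rise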
KCNQ1 act – potentiators or activators of KCNQ1 channel, primary screen, cell-based, thallium flux, high-throughput | AID 2648, 2010 | CHO-K1 KCNQ1, thallium flux FluxOR fluorescence; hits give high values | actives 0.35% (n = 310,000) | Potassium voltage-gated channel subfamily KQT member 1 (Homo sapiens), P51787 | B-score at 10 µM;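 active = fluorescence ratio B-score, a plate-corrected score, at least three library SD, with initial intensity B-score within 5 SD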
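Schedule – 37 °C overnight plating, 90-min dark dye load, 20-min compound pretreatment · System – stable KCNQ1 CHO-K1 line · Probe or stimulus – thallium- and potassium-containing depolarizing buffer · Measured by – kinetic FluxOR fluorescence, 10 s baseline plus 110 s post-stimulus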
KCNK9 block – KCNK9 potassium channel inhibitors, primary screen, HEK293 cells, thallium flux | actives 1.2% (n = 310,000) | Potassium channel subfamily K member 9 (Homo sapiens), Q9NPC2 | FluxOR thallium flux fluorescence; hits give low values | B-score at 10 µM | AID 488922, 2010;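 active = ratio B-score over 3 SD below the library mean, with starting fluorescence within 5 SD of its mean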;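 also: negative B-score means less thallium flux so channel inhibition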
Target sequence (Q9NPC2 whole entry, looked up): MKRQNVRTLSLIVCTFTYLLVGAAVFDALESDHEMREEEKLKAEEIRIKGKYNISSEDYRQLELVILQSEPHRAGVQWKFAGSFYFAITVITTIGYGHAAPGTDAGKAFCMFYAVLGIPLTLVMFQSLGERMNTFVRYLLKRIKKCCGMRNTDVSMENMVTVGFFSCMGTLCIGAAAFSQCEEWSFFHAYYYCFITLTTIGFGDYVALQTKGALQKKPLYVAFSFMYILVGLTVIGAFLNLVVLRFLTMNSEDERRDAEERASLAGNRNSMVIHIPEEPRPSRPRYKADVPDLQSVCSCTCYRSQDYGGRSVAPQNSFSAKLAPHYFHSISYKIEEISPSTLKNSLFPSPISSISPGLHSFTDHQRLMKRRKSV
KCNK9 inh conf – KCNK9 potassium channel inhibitors, confirmation, HEK293 cells, thallium flux, duplicate; FluxOR thallium flux fluorescence; inhibition, % at 10 µM; actives 43% (n = 4,900); AID 492992, 2010; shares compounds with KCNK9 block;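 active = thallium signal inhibited by more than 5 SD of the compound-free buffer control wells, on both duplicate plates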;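 also: 0% = assay buffer control wells without compound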
Kir21 sel – mouse Kir2.1 channel inhibition, confirmation, selectivity assay for KCNK9 modulator project, cell-based, HEK293, thallium flux | shares compounds with KCNK9 block | Kir2.1 cells, FluxOR thallium flux fluorescence | inhibition, % at 10 µM | actives 4% (n = 4,900);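 active = thallium signal drop more than 5 SD beyond the mean of the no-compound control wells, seen in both duplicate plates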;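 also: signal is fluorescence rise after thallium addition divided by baseline fluorescence; plate controls were assay buffer only for no effect and full block by chlorpromazine control for full effect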
HEK293 Tl ctr – thallium flux in non-induced HEK293 cells, confirmation, counter-screen for KCNK9 inhibitor project, cell-based, second counter screen, non-induced KCNK9-HEK293. shares compounds with KCNK9 block. FluxOR thallium flux. inhibition, % at 10 µM. actives 40% (n = 4,900);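 active = thallium signal drop beyond 5 SD of the untreated control mean, on both duplicate plates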;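 also: plate controls were buffer only IC0 wells for no effect and SID17386958 at its maximal inhibitory level for full effect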
The depositor's hits bear a star; i = inactive; . = no result given. In the library only some 3.1% were active in any assay of this set; here they are far more common.

SMILES | KCNQ1 block | KCNK3 block | hERG rescue | KCNQ1 act | KCNK9 block | KCNK9 inh conf | Kir21 sel | HEK293 Tl ctr
CCOC(=O)c1ccc(N2CCCCC2)c(NS(=O)(=O)c2cccc(C(F)(F)F)c2)c1 | i | i | -6 | i | -11* | 56%* | i | 34%*
C=C(C)[C@@H]1CC=C(CN2CCN(Cc3ccccc3)CC2)CC1 | i | i | -8 | i | i | . | . | .
COc1cccc(/C=N/Nc2ncnc3scc(-c4ccccc4)c23)c1O | i | i | -6 | i | i | i | i | i
O=C(O)CN1C(=O)/C(=C\c2cn(-c3ccccc3)nc2-c2ccccc2)SC1=S | i | i | -13 | i | i | i | i | i
CN(C)S(=O)(=O)c1ccc(NC(=O)c2ccc(Br)o2)cc1 | i | i | -13 | i | i | . | . | .
Cc1ccc(N2C(=O)c3ccccc3NC2c2ccccc2O)cc1 (centres undefined) | i | i | -1 | i | i | . | . | .
CC(C)c1ccccc1-n1c(SCc2cc(=O)oc3ccc4ccccc4c23)nnc1-c1cccnc1 | i | i | -17 | i | -11* | 50%* | i | i
COc1cccc2c1-c1c(C(=O)O)cccc1C2=O | i | i | -9 | i | i | i | i | i
CC(C)c1ccc(NC2CCCN(C(=O)c3cccs3)C2)cc1 (centres undefined) | i | i | -8 | i | i | i | i | i
CCCC(=O)NC1CCCc2c1cnn2-c1ccc(C)c(C)c1 (centres undefined) | i | i | -9 | i | i | . | . | .
CSc1ccc(C(=O)C2CCCN(Cc3cccc4nccnc34)C2)cc1 (centres undefined) | i | i | -18 | i | i | i | i | i
CCOC(=O)CCCn1ccc2cc(S(=O)(=O)N3CCCC3)ccc21 | i | i | -4 | i | i | . | . | .
Cc1c(C(=O)c2ccc(Cl)cc2Cl)cnc2cc3c(cc12)OCO3 | i | i | -11 | i | -16* | 62%* | i | 30%*
CCC(C)(C)n1nnnc1C(c1ccccc1)N1CCN(Cc2ccccc2)CC1 (centres undefined) | i | i | -8 | i | i | . | . | .
COC(=O)c1c(NC(=O)c2ccccc2)sc2c1CC(C)(C)OC2 | i | i | -4 | i | i | . | . | .
CC(c1ccco1)N(C(=O)CSc1ccc(Br)cc1)c1ccccn1 (centres undefined) | i | -9.8* | -15 | i | -8.9* | i | 37%* | 38%*
Oc1ccc(/C=N/Nc2ncc(Cl)cc2Cl)cc1 | i | i | -1 | i | i | . | . | .
COc1ccc2c(c1)C(=NO)c1cc(OC)ccc1-2 | i | i | -7 | i | i | . | . | .
Cc1nn(-c2ccccc2)c(N)c1N=Nc1ccccc1 | i | i | -12 | i | -11* | 29%* | i | 28%*
CCCCCCCC(=O)NNC(=O)c1c(O)c2ccccc2n(CC)c1=O | i | i | -6 | i | i | i | i | i
CN(C)C(CNc1ncnc2sc3c(c12)CCCC3)c1ccco1 (centres undefined) | i | i | -5 | i | i | i | i | i
Cc1ccc(S(=O)(=O)N(C)/N=C2/C(=O)N(CC(=O)O)c3ccccc32)cc1 | i | i | -2 | i | i | . | . | .
CCOC(=O)C1CCN(CC(=O)c2c(C)n(C)c3ccc(OC)cc23)CC1 | i | i | -6 | i | i | . | . | .
O=C(CN1CCN(c2ccccn2)CC1)N1c2ccccc2Sc2ccc(C(F)(F)F)cc21 | i | i | -11 | i | i | i | i | i
COc1ccc2c(c1)C1=NN(/C(C)=C/C(C)=O)C(c3cccc(F)c3)C1CC2 (centres undefined) | i | i | -16 | i | -12* | 44%* | i | 33%*
SMILES | KCNQ1 block | KCNK3 block | hERG rescue | KCNQ1 act | KCNK9 block | KCNK9 inh conf | Kir21 sel | HEK293 Tl ctr
O=C(NCCC1=CCCCC1)c1ccc(Cl)c(S(=O)(=O)N2CCCCC2)c1 | i | i | -5 | i | i | i | i | i
CCOC(=O)CSc1nc2c(sc(=S)n2-c2ccccc2OC)c(=O)n1-c1ccccc1OC | i | i | -4 | i | -10* | i | i | 31%*
CC1(C)CC2CC(C)(CN2C(=S)Nc2ccccc2)C1 (centres undefined) | i | i | -10 | i | i | . | . | .
Cc1cccc(-n2c(=S)[nH]c3sc4c(c3c2=O)CCc2ccccc2-4)c1 | i | i | 3 | 8* | i | i | i | i
Cc1nn2c(NCc3ccccn3)cc(C(C)(C)C)nc2c1-c1ccccc1 | i | i | -10 | i | i | i | i | i
Cc1ccc(CSCCNC(=O)c2ccc(Cl)c(S(=O)(=O)N3CCOCC3)c2)cc1 | i | i | -15 | i | i | i | i | i
CCc1ccc(/C=C2\SC(=S)N(CCCC(=O)Nc3ccc(C(=O)O)cc3)C2=O)cc1 | i | i | -4 | i | i | i | i | i
N#CC(C(=O)Nc1cccc(Cl)c1)=C1Nc2ccccc2N1 | i | i | -6 | i | i | . | . | .
CC(C)OCCCNC(=O)C1CCN(S(=O)(=O)N2CCCC2)CC1 | i | i | -21 | i | -8.1* | i | i | i
CN(C)/N=C/c1ccc(Sc2ccccc2[N+](=O)[O-])o1 | i | i | -7 | i | i | i | i | i
S=C(N/N=C/c1ccco1)NC1CC2CCC1C2 (centres undefined) | i | i | -1 | i | i | . | . | .
O=C(CNC(=O)C1CCCCC1)OC(C(=O)c1ccccc1)c1ccccc1 (centres undefined) | . | i | . | . | . | . | . | .
